# From ChEMBL document CHEMBL1124186, “Synthesis and evaluation of tylosin-related macrolides modified at the aldehyde function: a new series of orally effective antibiotics” (1988)
# Key:
# Mus musculus [1] = assay: Peripheral plasma levels in mice after oral administration of 50 mg/kg dose for 0.25 hr; assay type: functional, organism-based; parameters: dose 50 mg/kg
# Procedure, shortened: (§1)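 Mice were given the compound orally and sampled for peripheral plasma at each time point. Plasma was assayed microbiologically against Micrococcus luteus seeded in Antibiotic Medium 1. Inhibition zone sizes were read, and concentrations were calculated from each compound's own standard curve. Each value is the mean of five mice per time point.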
# Streptococcus pneumoniae [2] = assay: In vivo effective dose against experimental infections in mice Streptococcus pneumoniae park when administered orally; assay type: functional; conditions: po
# Mus musculus [3] = assay: Peripheral plasma levels in mice after oral administration of 50 mg/kg dose for 1 hr; assay type: functional, organism-based; parameters: dose 50 mg/kg; procedure, shortened: as §1
# Fusobacterium = assay: In vitro antimicrobial activity against anaerobic bacteria fusobacterium symbiosum 1470; assay type: functional
# Staphylococcus aureus [4] = assay: In vitro antimicrobial activity against aerobic bacteria Staphylococcus aureus V135; assay type: functional
# Mus musculus [5] = assay: Peripheral plasma levels in mice after oral administration of 100 mg/kg dose for 2 hr; assay type: functional, organism-based; parameters: dose 100 mg/kg; procedure, shortened: as §1
# Streptococcus pneumoniae [6] = assay: In vitro antimicrobial activity against aerobic bacteria Streptococcus pneumoniae B1-438; assay type: functional, streptococcus pneum
# Streptococcus pneumoniae [7] = assay: In vivo effective dose against experimental infections in mice Streptococcus pneumoniae administered sc; assay type: functional
# Eikenella corrodens = assay: In vitro antimicrobial activity against anaerobic bacteria bacteroides corrodens 1874; assay type: functional
# [8] = test system: Fusobacterium necrophorum; assay: In vitro antimicrobial activity against anaerobic bacteria usobacterium necrophorum 6054A; assay type: functional
# Staphylococcus aureus [9] = assay: In vitro antimicrobial activity against aerobic bacteria Staphylococcus aureus 513E; assay type: functional
# Staphylococcus aureus [10] = assay: In vitro antimicrobial activity against Staphylococcus aureus X1; assay type: functional
# Mus musculus [11] = assay: Peripheral plasma levels in mice after oral administration of 50 mg/kg dose for 4 hr; assay type: functional, organism-based; parameters: dose 50 mg/kg; procedure, shortened: as §1
# Haemophilus influenzae [12] = assay: In vitro antimicrobial activity against aerobic bacteria Haemophilus influenzae 76; assay type: functional
# Streptococcus [13] = assay: In vitro antimicrobial activity against aerobic bacteria Streptococcus D 9960; assay type: functional
# Bacteroides fragilis [14] = assay: In vitro antimicrobial activity against anaerobic bacteria bacteroides fragilis 1877; assay type: functional
# [15] = test system: Prevotella melaninogenica; assay: In vitro antimicrobial activity against anaerobic bacteria bacteroides melaninogenicus 2736; assay type: functional
# Staphylococcus aureus [16] = assay: In vitro antimicrobial activity against aerobic bacteria Staphylococcus aureus V41; assay type: functional
# Haemophilus influenzae [17] = assay: In vitro antimicrobial activity against aerobic bacteria Haemophilus influenzae 465; assay type: functional
# Streptococcus [18] = assay: In vitro antimicrobial activity against aerobic bacteria Streptococcus D 2041; assay type: functional
# Mus musculus [19] = assay: Peripheral plasma levels in mice after oral administration of 50 mg/kg dose for 2 hr; assay type: functional, organism-based; parameters: dose 50 mg/kg; procedure, shortened: as §1
# Clostridium perfringens = assay: In vitro antimicrobial activity against anaerobic bacteria clostridium perfringens 81,; assay type: functional
# Haemophilus influenzae [20] = assay: In vitro antimicrobial activity against aerobic bacteria Haemophilus influenzae MX366,; assay type: functional
# Chlamydia trachomatis = assay: In vitro antimicrobial activity against chlamydia trachomatis.; assay type: functional
# [21] = test system: Peptoniphilus asaccharolyticus; assay: In vitro antimicrobial activity against anaerobic bacteria peptococcus asaccharolyticus 1302; assay type: functional
# Phocaeicola vulgatus = assay: In vitro antimicrobial activity against anaerobic bacteria bacteroides vulgatus 1211; assay type: functional
# Mus musculus [22] = assay: Peripheral plasma levels in mice after oral administration of 100 mg/kg dose for 4 hr; assay type: functional, organism-based; parameters: dose 100 mg/kg; procedure, shortened: as §1
# [23] = test system: Haemophilus parainfluenzae; assay: In vitro antimicrobial activity against aerobic bacteria Haemophilus parainfluenzae 9796; assay type: functional
# Collinsella aerofaciens = assay: In vitro antimicrobial activity against anaerobic bacteria aerofaciens 1235; assay type: functional
# Streptococcus [24] = assay: In vitro antimicrobial activity against aerobic bacteria Streptococcus B 14; assay type: functional
# Mus musculus [25] = assay: Peripheral plasma levels in mice after oral administration of 50 mg/kg dose for 0.5 hr; assay type: functional, organism-based; parameters: dose 50 mg/kg; procedure, shortened: as §1
# Enterococcus faecium = assay: In vitro antimicrobial activity against Streptococcus faecium X66; assay type: functional, streptococcus fae-cium
# [26] = test system: Prevotella melaninogenica; assay: In vitro antimicrobial activity against anaerobic bacteria bacteroides melaninogenicus 1856,; assay type: functional
# Staphylococcus aureus [27] = assay: In vitro antimicrobial activity against aerobic bacteria Staphylococcus aureus V140,; assay type: functional
# [28] = In vitro antimicrobial activity against anaerobic bacteria peptostreptococcus intermedius 1264; assay type: functional
# Anaerococcus prevotii = assay: In vitro antimicrobial activity against anaerobic bacteria peptococcus prevoti 1281; assay type: functional
# [29] = test system: Peptostreptococcus anaerobius; assay: In vitro antimicrobial activity against anaerobic bacteria eubacterium peptostreptococcus anaerobius 1428,; assay type: functional
# Mus musculus [30] = assay: Peripheral plasma levels in mice after oral administration of 100 mg/kg dose for 0.5 hr; assay type: functional, organism-based; parameters: dose 100 mg/kg; procedure, shortened: as §1
# Mus musculus [31] = assay: Peripheral plasma levels in mice after oral administration of 100 mg/kg dose for 1 hr; assay type: functional, organism-based; parameters: dose 100 mg/kg; procedure, shortened: as §1
# Bacteroides fragilis [32] = assay: In vitro antimicrobial activity against anaerobic bacteria bacteroides fragilis 111; assay type: functional
# Staphylococcus aureus [33] = assay: In vitro antimicrobial activity against aerobic bacteria Staphylococcus aureus X400; assay type: functional
# Bacteroides fragilis [34] = assay: In vitro antimicrobial activity against anaerobic bacteria bacteroides fragilis 1936B,; assay type: functional
# [35] = test system: Staphylococcus epidermidis; assay: In vitro antimicrobial activity against aerobic bacteria Streptococcus epi 222; assay type: functional
# Haemophilus influenzae [36] = assay: In vitro antimicrobial activity against Haemophilus influenzae.; assay type: functional
# [37] = test system: Staphylococcus epidermidis; assay: In vitro antimicrobial activity against Staphylococcus epidermidis EPI1; assay type: functional
# Clostridium septicum = assay: In vitro antimicrobial activity against anaerobic bacteria clostridium septicum 1128; assay type: functional
# Cutibacterium acnes = assay: In vitro antimicrobial activity against anaerobic bacteria propionibacterium acnes 79; assay type: functional
# [38] = test system: Bacteroides thetaiotaomicron; assay: In vitro antimicrobial activity against anaerobic bacteria bacteroides thetaiotaomicron 1438; assay type: functional
# Mus musculus [39] = assay: Peripheral plasma levels in mice after oral administration of 100 mg/kg dose for 0.25 hr; assay type: functional, organism-based; parameters: dose 100 mg/kg; procedure, shortened: as §1
# Streptococcus [40] = assay: In vitro antimicrobial activity against aerobic bacteria Streptococcus D 8043; assay type: functional
# Streptococcus [41] = assay: In vitro antimicrobial activity against aerobic bacteria Streptococcus B 5; assay type: functional
# [42] = test system: Staphylococcus epidermidis; assay: In vitro antimicrobial activity against aerobic bacteria Streptococcus epi 270; assay type: functional
# Clostridioides difficile = assay: In vitro antimicrobial activity against anaerobic bacteria Clostridium difficile 2994; assay type: functional
smiles,measurement,setting,value
CC[C@H]1OC(=O)C[C@@H](O)[C@H](C)[C@@H](O[C@@H]2O[C@H](C)[C@@H](O)[C@H](N(C)C)[C@H]2O)[C@@H](CCOc2ccc(C(=O)c3ccccc3)cc2)C[C@@H](C)C(=O)/C=C/C(C)=C/[C@@H]1CO[C@@H]1O[C@H](C)[C@@H](O)[C@@H](OC)[C@H]1OC,Concentration,Mus musculus [1],0.1 µg/mL
same,ED50,Streptococcus pneumoniae [2],> 50 mg/kg
same,Concentration,Mus musculus [3],0.1 µg/mL
same,MIC,Fusobacterium,2 µg/mL
same,MIC,Staphylococcus aureus [4],0.5 µg/mL
same,Concentration,Mus musculus [5],2 µg/mL
same,MIC,Streptococcus pneumoniae [6],128 µg/mL
same,ED50,Streptococcus pneumoniae [7],> 20 mg/kg
same,MIC,Eikenella corrodens,2 µg/mL
same,MIC,[8],4 µg/mL
same,MIC,Staphylococcus aureus [9],0.25 µg/mL
same,MIC,Staphylococcus aureus [10],0.25 µg/mL
same,Concentration,Mus musculus [11],0.8 µg/mL
same,MIC,Haemophilus influenzae [12],16 µg/mL
same,MIC,Streptococcus [13],0.5 µg/mL
same,MIC,Bacteroides fragilis [14],2 µg/mL
same,MIC,[15],2 µg/mL
same,MIC,Staphylococcus aureus [16],0.25 µg/mL
same,MIC,Haemophilus influenzae [17],32 µg/mL
same,MIC,Streptococcus [18],0.5 µg/mL
same,Concentration,Mus musculus [19],1.8 µg/mL
same,MIC,Clostridium perfringens,< 0.5 µg/mL
same,MIC,Haemophilus influenzae [20],16 µg/mL
same,MIC,Chlamydia trachomatis,> 2 µg/mL
same,MIC,[21],< 0.5 µg/mL
same,MIC,Phocaeicola vulgatus,< 0.5 µg/mL
same,Concentration,Mus musculus [22],1.2 µg/mL
same,MIC,[23],32 µg/mL
same,MIC,Collinsella aerofaciens,< 0.5 µg/mL
same,MIC,Streptococcus [24],1 µg/mL
same,Concentration,Mus musculus [25],0.4 µg/mL
same,MIC,Enterococcus faecium,0.25 µg/mL
same,MIC,[26],< 0.5 µg/mL
same,MIC,Staphylococcus aureus [27],0.5 µg/mL
same,MIC,[28],< 0.5 µg/mL
same,MIC,Anaerococcus prevotii,2 µg/mL
same,MIC,[29],< 0.5 µg/mL
same,Concentration,Mus musculus [30],1.1 µg/mL
same,Concentration,Mus musculus [31],2.3 µg/mL
same,MIC,Bacteroides fragilis [32],2 µg/mL
same,MIC,Staphylococcus aureus [33],0.25 µg/mL
same,MIC,Bacteroides fragilis [34],4 µg/mL
same,MIC,[35],0.12 µg/mL
same,MIC,Haemophilus influenzae [36],16 µg/mL
same,MIC,[37],0.25 µg/mL
same,MIC,Clostridium septicum,< 0.5 µg/mL
same,MIC,Cutibacterium acnes,< 0.5 µg/mL
same,MIC,[38],4 µg/mL
same,Concentration,Mus musculus [39],1.3 µg/mL
same,MIC,Streptococcus [40],0.25 µg/mL
same,MIC,Streptococcus [41],1 µg/mL
same,MIC,[42],> 128 µg/mL
same,MIC,Clostridioides difficile,< 0.5 µg/mL
